ChEMBL document CHEMBL1135638, “Synthesis, molecular modeling studies, and pharmacological activity of selective A(1) receptor antagonists” (J Med Chem, 2002)

How the values were obtained:
[1] = target: T1, Adenosine receptor A1 (Bos taurus) (UniProt P28190); experiment: Percent inhibition of specific [3H]CHA binding on Adenosine A1 receptor in bovine cortical membranes at 10 uM concentration; format: cell membranes
T1 sequence (whole entry): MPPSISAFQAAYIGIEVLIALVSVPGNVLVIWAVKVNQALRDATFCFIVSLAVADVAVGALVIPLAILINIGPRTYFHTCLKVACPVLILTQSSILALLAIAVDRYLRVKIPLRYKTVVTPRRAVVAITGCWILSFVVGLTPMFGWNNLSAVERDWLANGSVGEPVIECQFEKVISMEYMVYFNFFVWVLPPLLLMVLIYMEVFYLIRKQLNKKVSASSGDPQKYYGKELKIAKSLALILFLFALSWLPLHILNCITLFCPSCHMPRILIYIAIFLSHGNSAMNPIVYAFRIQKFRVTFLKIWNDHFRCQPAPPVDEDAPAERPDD

[2] = test system: Adenosine receptor A2a (Bos taurus); experiment: Percent inhibition of specific [3H]-CGS-21,680 binding to adenosine A2A receptors in bovine striatal membranes at 10 uM concentration
Adenosine receptor A1 [3] = target: T2, Adenosine receptor A1 (Bos taurus, UniProt P28190); experiment: Binding affinity at bovine Adenosine A1 receptor.
T2 sequence (P28190 whole entry): T1 sequence (whole entry)

Adenosine receptor A1 [4] = target: T2, Adenosine receptor A1; experiment: Binding affinity to Adenosine A1 receptor in bovine cortical membranes by [3H]N6-cyclohexyl adenosine displacement.; format: cell membranes
[5] = Compound was evaluated for the inhibition of Adenylate cyclase activity; format: functional
Adenosine receptor A1 [6] = target: T3, Adenosine receptor A1 (Rattus norvegicus, UniProt P25099); experiment: Binding affinity against rat Adenosine A1 receptor
T3 sequence (P25099 whole entry): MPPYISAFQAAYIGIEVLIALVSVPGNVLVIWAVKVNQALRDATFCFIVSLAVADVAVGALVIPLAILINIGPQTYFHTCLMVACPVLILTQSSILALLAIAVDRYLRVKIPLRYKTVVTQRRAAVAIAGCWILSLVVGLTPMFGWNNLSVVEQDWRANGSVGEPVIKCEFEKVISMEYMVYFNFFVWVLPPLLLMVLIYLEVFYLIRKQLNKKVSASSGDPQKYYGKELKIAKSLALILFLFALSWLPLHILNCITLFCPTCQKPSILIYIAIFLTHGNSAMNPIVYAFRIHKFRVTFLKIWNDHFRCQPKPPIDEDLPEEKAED

Adenosine receptor A1 [7] = target: T2, Adenosine receptor A1; experiment: Displacement of [3H]DPCPX from Adenosine A1 receptor of bovine cortical membranes with 1 mM GTP
How it was run: (§1)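 [3H]DPCPX displacement from bovine cortical membranes, method of Pirovano et al., run with and without 1 mM GTP. Values from three separate experiments, mean ± SEM.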

Adenosine receptor A1 [8] = target: T2, Adenosine receptor A1; experiment: Displacement of [3H]DPCPX from Adenosine A1 receptor of bovine cortical membranes without GTP; how it was run: as §1

Row | inhibition [1] [%] | inhibition [2] [%] | Ki (Adenosine receptor A1 [3]) [nM] | Structure (SMILES) | other results
1 | 21 | 0 | – | CCOC(=O)c1cnc2c(cnn2/C=C/c2ccccc2)c1NC1CCCCC1 | –
2 | – | – | 101 | COc1ccc(-c2nc(N)c3c(C)c(C)n(C(C)c4ccccc4)c3n2)cc1 (stereo not given) | –
3 | – | – | 7.9 | Cc1cnc2c(NC3CCCC3)nc3ccccc3n12 | –
4 | – | 0 | – | CCOC(=O)c1cnc2c(cnn2CC(Cl)c2ccccc2)c1NCc1ccccc1 (stereo not given) | –
5 | 39 | 0 | – | CCOC(=O)c1cnc2c(cnn2/C=C/c2ccccc2)c1N1CCCC1 | –
6 | – | – | 29.5 | CCCSc1nc(SC(CC)C(N)=O)nc2c1ncn2-c1ccccc1 (stereo not given) | –
7 | – | 5 | – | CCOC(=O)c1cnc2c(cnn2CC(Cl)COc2ccccc2)c1NCCc1ccccc1 (stereo not given) | Ki (Adenosine receptor A1 [4]): 456 nM
8 | 40 | 0 | – | CCOC(=O)c1cnc2c(cnn2CC(Cl)COc2ccccc2)c1N1CCOCC1 (stereo not given) | –
9 | – | 0 | – | CCOC(=O)c1cnc2c(cnn2CC(Cl)c2ccccc2)c1NC1CCCCC1 (stereo not given) | Ki (Adenosine receptor A1 [4]): 1490 nM
10 | 36 | 12 | – | CCOC(=O)c1cnc2c(cnn2CC(Cl)COc2ccccc2)c1NCc1ccccc1 (stereo not given) | –
11 | 41 | 23 | – | CCOC(=O)c1cnc2c(cnn2CC(Cl)c2ccccc2)c1N1CCCCC1 (stereo not given) | –
12 | – | – | – | CCOCCNc1c(C(=O)OCC)cnc2c1cnn2CC(Cl)COc1ccccc1 (stereo not given) | Ki (Adenosine receptor A1 [4]): 2690 nM
13 | 60 | 0 | – | CCCCNc1c(C(=O)OCC)cnc2c1cnn2/C=C/c1ccccc1 | –
14 | 39 | 2 | – | CCOC(=O)c1cnc2c(cnn2/C=C/c2ccccc2)c1NCc1ccccc1 | –
15 | – | – | 540 | CN1C=NC2C(NC3CCCC3)=NC=NC21 (stereo not given) | –
16 | 40 | 0 | – | CCOC(=O)c1cnc2c(cnn2/C=C/c2ccccc2)c1N1CCOCC1 | –
17 | – | – | – | CCOC(=O)c1cnc2c(cnn2CC(Cl)c2ccccc2)c1N1CCCC1 (stereo not given) | IC50 [5]: 154 nM; Ki (Adenosine receptor A1 [6]): 140 nM; Ki (Adenosine receptor A1 [7]): 90 nM; Ki (Adenosine receptor A1 [8]): 103 nM
18 | 51 | 0 | – | CCOCCNc1c(C(=O)OCC)cnc2c1cnn2/C=C/c1ccccc1 | –

Row | inhibition [1] [%] | inhibition [2] [%] | Ki (Adenosine receptor A1 [3]) [nM] | Structure (SMILES) | other results
19 | – | – | 7.3 | FC(F)(F)c1nnc2c(NC3CCCC3)nc3ccccc3n12 | –
20 | – | 34 | – | CCOC(=O)c1cnc2c(cnn2CC(Cl)COc2ccccc2)c1NC1CC1 (stereo not given) | Ki (Adenosine receptor A1 [4]): 1050 nM
21 | – | 0 | – | CCOC(=O)c1cnc2c(cnn2CC(Cl)c2ccccc2)c1N1CCOCC1 (stereo not given) | –
22 | – | 23 | – | CCCCNc1c(C(=O)OCC)cnc2c1cnn2CC(Cl)COc1ccccc1 (stereo not given) | Ki (Adenosine receptor A1 [4]): 1220 nM
23 | – | – | – | CCOC(=O)c1cnc2c(cnn2CC(Cl)c2ccccc2)c1NCCc1ccccc1 (stereo not given) | IC50 [5]: 52.2 nM; Ki (Adenosine receptor A1 [6]): 73 nM; Ki (Adenosine receptor A1 [7]): 56 nM; Ki (Adenosine receptor A1 [8]): 69.7 nM
24 | 40 | 0 | – | CCCNc1c(C(=O)OCC)cnc2c1cnn2/C=C/c1ccccc1 | –
25 | 33 | 15 | – | CCOC(=O)c1cnc2c(cnn2CC(Cl)COc2ccccc2)c1N1CCCC1 (stereo not given) | –
26 | – | – | 600 | Nc1nc(-c2ccncc2)nc2c1c1c(n2-c2ccccc2)CCCC1 | –
27 | – | – | 176 | Cc1nn(C)c2c(=O)[nH]c(-c3ccc(Cl)cc3N)nc12 | –
28 | – | – | 6.6 | O=C(O)CCCn1nc(-c2c(-c3ccccc3)nn3ccccc23)ccc1=O | –
29 | – | – | 2.6 | C[C@H](c1ccccc1)n1c2ccccc2c2c(N)nc(-c3ccccc3)nc21 | –
30 | – | 1 | – | CCOC(=O)c1cnc2c(cnn2CC(Cl)COc2ccccc2)c1NC1CCCCC1 (stereo not given) | Ki (Adenosine receptor A1 [4]): 3710 nM
31 | – | – | 0.49 | O=C(/C=C/C1=CC=CN2N=C(c3ccccc3)CC12)N1CCCC[C@H]1CCO (stereo not given in full) | –
32 | 58 | 2 | – | CCOC(=O)c1cnc2c(cnn2/C=C/c2ccccc2)c1NCCc1ccccc1 | –
33 | 67 | 0 | – | CCOC(=O)c1cnc2c(cnn2/C=C/c2ccccc2)c1NC1CC1 | –
34 | – | – | 13 | Nc1nc2ccc(Cl)cc2n2nc(-c3ccccc3F)nc12 | –
35 | – | – | 10 | c1ccc(-c2nc3c(NC4CCCC4)[nH]c4ccccc4c-3n2)cc1 | –

Row | Structure (SMILES) | inhibition [1] [%] | inhibition [2] [%] | Ki (Adenosine receptor A1 [3]) [nM] | other results
36 | CCCn1c(=O)c2[nH]c(C3CCC(=O)C3)nc2n(CCC)c1=O (stereo not given) | – | – | 15 | –
